Data published in ChEMBL document CHEMBL3734675, “Synthesis, antimycobacterial and antibacterial activity of fluoroquinolone derivatives containing an 3-alkoxyimino-4-(cyclopropylanimo)methylpyrrolidine moiety” (2015).
In brackets after ≈: the same amount, converted by molar mass.

Tests used:
Type in all cases: functional
[1] = system: Staphylococcus epidermidis; test: Antibacterial activity against methicillin-resistant Staphylococcus epidermidis 14-22 after 18 to 24 hrs by two-fold serial dilution method
Outline: (§1)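 Agar media, standard twofold serial dilution. MIC is the lowest concentration giving complete inhibition of bacterial growth after incubation at 35 °C for 18–24 h. Ciprofloxacin and levofloxacin were run as comparators.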

Klebsiella pneumoniae [2] = test: Antibacterial activity against Klebsiella pneumoniae 14-4 after 18 to 24 hrs by two-fold serial dilution method
Outline: (§2)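 Twofold serial dilution in agar media against Gram-positive and Gram-negative strains. Plates incubated at 35 °C for 18–24 h. MIC read as the lowest compound concentration giving complete inhibition of bacterial growth.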

Staphylococcus aureus [3] = test: Antibacterial activity against methicillin-sensitive Staphylococcus aureus 14-1 after 18 to 24 hrs by two-fold serial dilution method; outline: as §2
[4] = system: Mycobacterium tuberculosis; test: Antimycobacterial activity against Mycobacterium tuberculosis H37Rv ATCC 27294 incubated for 7 days by microplate Alamar Blue assay; conditions: H37Rv ATCC 27294, 168 h
Outline: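 Fluorescence read-out. MIC is the lowest concentration that reduces fluorescence by at least 90% relative to the mean of replicate bacterium-only controls. Isoniazid and rifampicin were included as reference drugs.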

Enterococcus faecium [5] = test: Antibacterial activity against Enterococcus faecium 14-2 after 18 to 24 hrs by two-fold serial dilution method; outline: as §2
Escherichia coli [6] = test: Antibacterial activity against Escherichia coli ATCC 25922 after 18 to 24 hrs by two-fold serial dilution method; outline: as §2
Staphylococcus aureus [7] = test: Antibacterial activity against methicillin-resistant Staphylococcus aureus 14-4 after 18 to 24 hrs by two-fold serial dilution method; outline: as §1
[8] = system: Staphylococcus epidermidis; test: Antibacterial activity against methicillin-resistant Staphylococcus epidermidis 14-21 after 18 to 24 hrs by two-fold serial dilution method; outline: as §1
Enterococcus faecalis [9] = test: Antibacterial activity against Enterococcus faecalis 14-1 after 18 to 24 hrs by two-fold serial dilution method; outline: as §2
Streptococcus pneumoniae = test: Antibacterial activity against methicillin-resistant Streptococcus pneumoniae ATCC 19615 after 18 to 24 hrs by two-fold serial dilution method; outline: as §1
Klebsiella pneumoniae [10] = test: Antibacterial activity against extended-spectrum beta-lactamase producing Klebsiella pneumoniae 14-18 after 18 to 24 hrs by two-fold serial dilution method; outline: as §2
Escherichia coli [11] = test: Antibacterial activity against Escherichia coli 14-1 after 18 to 24 hrs by two-fold serial dilution method; outline: as §2
Klebsiella pneumoniae [12] = test: Antibacterial activity against extended-spectrum beta-lactamase producing Klebsiella pneumoniae 14-17 after 18 to 24 hrs by two-fold serial dilution method; outline: as §2
Pseudomonas aeruginosa [13] = test: Antibacterial activity against Pseudomonas aeruginosa 14-15 after 18 to 24 hrs by two-fold serial dilution method; outline: as §2
Pseudomonas aeruginosa [14] = test: Antibacterial activity against Pseudomonas aeruginosa 14-14 after 18 to 24 hrs by two-fold serial dilution method; outline: as §2
Klebsiella pneumoniae [15] = test: Antibacterial activity against Klebsiella pneumoniae 14-3 after 18 to 24 hrs by two-fold serial dilution method; outline: as §2
Pseudomonas aeruginosa [16] = test: Antibacterial activity against Pseudomonas aeruginosa 14-9 after 18 to 24 hrs by two-fold serial dilution method; outline: as §2
Klebsiella pneumoniae [17] = test: Antibacterial activity against Klebsiella pneumoniae 14-2 after 18 to 24 hrs by two-fold serial dilution method; outline: as §2
Pseudomonas aeruginosa [18] = test: Antibacterial activity against Pseudomonas aeruginosa 14-16 after 18 to 24 hrs by two-fold serial dilution method; outline: as §2
[19] = system: Staphylococcus epidermidis; test: Antibacterial activity against methicillin-resistant Staphylococcus epidermidis 14-39 after 18 to 24 hrs by two-fold serial dilution method; outline: as §1
Staphylococcus aureus [20] = test: Antibacterial activity against methicillin-resistant Staphylococcus aureus 14-5 after 18 to 24 hrs by two-fold serial dilution method; outline: as §1
Klebsiella pneumoniae [21] = test: Antibacterial activity against extended-spectrum beta-lactamase producing Klebsiella pneumoniae 14-19 after 18 to 24 hrs by two-fold serial dilution method; outline: as §2
Escherichia coli [22] = test: Antibacterial activity against extended-spectrum beta-lactamase producing Escherichia coli 14-1 after 18 to 24 hrs by two-fold serial dilution method; outline: as §2
[23] = system: Staphylococcus epidermidis; test: Antibacterial activity against methicillin-sensitive Staphylococcus epidermidis 14-2 after 18 to 24 hrs by two-fold serial dilution method; outline: as §2
Enterococcus faecalis [24] = test: Antibacterial activity against Enterococcus faecalis 14-2 after 18 to 24 hrs by two-fold serial dilution method; outline: as §2
[25] = system: Staphylococcus epidermidis; test: Antibacterial activity against methicillin-resistant Staphylococcus epidermidis 14-37 after 18 to 24 hrs by two-fold serial dilution method; outline: as §1
Pseudomonas aeruginosa [26] = test: Antibacterial activity against Pseudomonas aeruginosa ATCC 27853 after 18 to 24 hrs by two-fold serial dilution method; outline: as §2
Enterococcus faecium [27] = test: Antibacterial activity against Enterococcus faecium 14-5 after 18 to 24 hrs by two-fold serial dilution method; outline: as §2
Staphylococcus aureus [28] = test: Antibacterial activity against methicillin-sensitive Staphylococcus aureus 14-3 after 18 to 24 hrs by two-fold serial dilution method; outline: as §2
Escherichia coli [29] = test: Antibacterial activity against extended-spectrum beta-lactamase producing Escherichia coli 14-2 after 18 to 24 hrs by two-fold serial dilution method; outline: as §2
Klebsiella pneumoniae [30] = test: Antibacterial activity against Klebsiella pneumoniae 14-1 after 18 to 24 hrs by two-fold serial dilution method; outline: as §2
Enterococcus faecium [31] = test: Antibacterial activity against Enterococcus faecium 14-6 after 18 to 24 hrs by two-fold serial dilution method; outline: as §2
Staphylococcus aureus [32] = test: Antibacterial activity against Staphylococcus aureus CMCC 26003 after 18 to 24 hrs by two-fold serial dilution method; outline: as §2
Staphylococcus aureus [33] = test: Antibacterial activity against methicillin-sensitive Staphylococcus aureus 14-4 after 18 to 24 hrs by two-fold serial dilution method; outline: as §2
Escherichia coli [34] = test: Antibacterial activity against Escherichia coli 14-2 after 18 to 24 hrs by two-fold serial dilution method; outline: as §2

SMILES | MIC [1] [mg/L] | MIC (Klebsiella pneumoniae [2]) [mg/L] | MIC (Staphylococcus aureus [3]) [mg/L] | MIC90 [4] [mg/L] | MIC (Enterococcus faecium [5]) [mg/L] | MIC (Escherichia coli [6]) [mg/L] | MIC (Staphylococcus aureus [7]) [mg/L] | MIC [8] [mg/L] | MIC (Enterococcus faecalis [9]) [mg/L] | MIC (Streptococcus pneumoniae) [mg/L] | MIC (Klebsiella pneumoniae [10]) [mg/L] | MIC (Escherichia coli [11]) [mg/L] | MIC (Klebsiella pneumoniae [12]) [mg/L] | MIC (Pseudomonas aeruginosa [13]) [mg/L] | MIC (Pseudomonas aeruginosa [14]) [mg/L] | MIC (Klebsiella pneumoniae [15]) [mg/L] | MIC (Pseudomonas aeruginosa [16]) [mg/L] | MIC (Klebsiella pneumoniae [17]) [mg/L] | MIC (Pseudomonas aeruginosa [18]) [mg/L] | MIC [19] [mg/L] | also measured
O=C(O)c1cn([C@@H]2C[C@@H]2F)c2nc(N3C/C(=N/OCc4ccccc4)C(CNC4CC4)C3)c(F)cc2c1=O (stereo not given in full) | 8 (≈ 15.3 µM) | > 128 | 4 (≈ 7.64 µM) | 2.1 (≈ 4.01 µM) | 8 (≈ 15.3 µM) | 0.25 (≈ 0.478 µM) | 32 (≈ 61.1 µM) | 16 (≈ 30.6 µM) | 64 (≈ 122 µM) | 1 (≈ 1.91 µM) | 64 (≈ 122 µM) | > 128 | 64 (≈ 122 µM) | 64 (≈ 122 µM) | 64 (≈ 122 µM) | 128 (≈ 244 µM) | 8 (≈ 15.3 µM) | 64 (≈ 122 µM) | 64 (≈ 122 µM) | 64 (≈ 122 µM) | MIC (Staphylococcus aureus [20]): 8 mg/L (≈ 15.3 µM); MIC (Klebsiella pneumoniae [21]): 128 mg/L (≈ 244 µM); MIC (Escherichia coli [22]): 16 mg/L (≈ 30.6 µM); MIC [23]: 32 mg/L (≈ 61.1 µM); MIC (Enterococcus faecalis [24]): 1 mg/L (≈ 1.91 µM); MIC [25]: 16 mg/L (≈ 30.6 µM); MIC (Pseudomonas aeruginosa [26]): 32 mg/L (≈ 61.1 µM); MIC (Enterococcus faecium [27]): 16 mg/L (≈ 30.6 µM); MIC (Staphylococcus aureus [28]): 4 mg/L (≈ 7.64 µM); MIC (Escherichia coli [29]): > 128 mg/L; MIC (Klebsiella pneumoniae [30]): 128 mg/L (≈ 244 µM); MIC (Enterococcus faecium [31]): 32 mg/L (≈ 61.1 µM); MIC (Staphylococcus aureus [32]): < 0.008 mg/L; MIC (Staphylococcus aureus [33]): 16 mg/L (≈ 30.6 µM); MIC (Escherichia coli [34]): > 128 mg/L
CCO/N=C1/CN(c2nc3c(cc2F)c(=O)c(C(=O)O)cn3-c2nc(N)c(F)cc2F)CC1(C)CNC1CC1 (stereo not given) | 128 (≈ 235 µM) | > 128 | 32 (≈ 58.7 µM) | 27.7 (≈ 50.9 µM) | 128 (≈ 235 µM) | 32 (≈ 58.7 µM) | 64 (≈ 117 µM) | 64 (≈ 117 µM) | 64 (≈ 117 µM) | 16 (≈ 29.3 µM) | > 128 | > 128 | > 128 | 128 (≈ 235 µM) | 128 (≈ 235 µM) | > 128 | 64 (≈ 117 µM) | > 128 | > 128 | 64 (≈ 117 µM) | MIC (Staphylococcus aureus [20]): 64 mg/L (≈ 117 µM); MIC (Klebsiella pneumoniae [21]): > 128 mg/L; MIC (Escherichia coli [22]): 64 mg/L (≈ 117 µM); MIC [23]: 128 mg/L (≈ 235 µM); MIC (Enterococcus faecalis [24]): 8 mg/L (≈ 14.7 µM); MIC [25]: 128 mg/L (≈ 235 µM); MIC (Pseudomonas aeruginosa [26]): 128 mg/L (≈ 235 µM); MIC (Enterococcus faecium [27]): 128 mg/L (≈ 235 µM); MIC (Staphylococcus aureus [28]): 16 mg/L (≈ 29.3 µM); MIC (Escherichia coli [29]): > 128 mg/L; MIC (Klebsiella pneumoniae [30]): > 128 mg/L; MIC (Enterococcus faecium [31]): 64 mg/L (≈ 117 µM); MIC (Staphylococcus aureus [32]): 0.5 mg/L (≈ 0.917 µM); MIC (Staphylococcus aureus [33]): 4 mg/L (≈ 7.33 µM); MIC (Escherichia coli [34]): 128 mg/L (≈ 235 µM)
CCO/N=C1/CN(c2nc3c(cc2F)c(=O)c(C(=O)O)cn3C2CC2)CC1(C)CNC1CC1 (stereo not given) | 4 (≈ 8.74 µM) | > 128 | 0.25 (≈ 0.546 µM) | < 0.25 | 4 (≈ 8.74 µM) | 1 (≈ 2.19 µM) | 4 (≈ 8.74 µM) | 4 (≈ 8.74 µM) | 16 (≈ 35 µM) | 0.25 (≈ 0.546 µM) | 64 (≈ 140 µM) | > 128 | 64 (≈ 140 µM) | 64 (≈ 140 µM) | 128 (≈ 280 µM) | 128 (≈ 280 µM) | 32 (≈ 69.9 µM) | 64 (≈ 140 µM) | 32 (≈ 69.9 µM) | 4 (≈ 8.74 µM) | MIC (Staphylococcus aureus [20]): 4 mg/L (≈ 8.74 µM); MIC (Klebsiella pneumoniae [21]): 64 mg/L (≈ 140 µM); MIC (Escherichia coli [22]): 32 mg/L (≈ 69.9 µM); MIC [23]: 8 mg/L (≈ 17.5 µM); MIC (Enterococcus faecalis [24]): 0.125 mg/L (≈ 0.273 µM); MIC [25]: 2 mg/L (≈ 4.37 µM); MIC (Pseudomonas aeruginosa [26]): 32 mg/L (≈ 69.9 µM); MIC (Enterococcus faecium [27]): 8 mg/L (≈ 17.5 µM); MIC (Staphylococcus aureus [28]): 0.5 mg/L (≈ 1.09 µM); MIC (Escherichia coli [29]): > 128 mg/L; MIC (Klebsiella pneumoniae [30]): 64 mg/L (≈ 140 µM); MIC (Enterococcus faecium [31]): 4 mg/L (≈ 8.74 µM); MIC (Staphylococcus aureus [32]): < 0.008 mg/L; MIC (Staphylococcus aureus [33]): 0.25 mg/L (≈ 0.546 µM); MIC (Escherichia coli [34]): > 128 mg/L
